Results taken from publication PMC9309012 (Journal of medicinal chemistry, 2021).
“Also recorded” adds a separate entry of the source.

Columns and labels:
T. vaginalis F1623 [1] = details: previously discovered; cited from earlier work
[2] = tested on: sensitive T. vaginalis strain; assay: Synergy of gold; type: cell-based, Trichomonas vaginalis; details: 24 h
TrxR in T. vaginalis = details: read-out: IC50, TrxR inhibition; cited from earlier work
T. foetus = assay: In vitro activity against T. foetus; type: cell-based; details: compared with T. vaginalis F1623
[3] = tested on: T. vaginalis strains (four MzS, four MzR); assay: Drug susceptibility of Mz-sensitive and Mz-resistant T. vaginalis lines; type: cell-based, Trichomonas vaginalis; details: for activity against Mz-resistant T. vaginalis lines: four Mz-resistant clinical isolates
Procedure, shortened: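 Trophozoites were cultured at 37 °C in TYM Diamond's medium with 180 μM ferrous ammonium sulphate. Compound stocks were diluted in PBS to 75 μM, then serially diluted 1:3. Plates held 5 × 10^3 trophozoites/well and were incubated 24 h at 37 °C anaerobically. ATP luminescence (BacTiter-Glo) read growth and viability, and curves gave EC50. Replicates: n≥3, mean + SEM. MzS versus MzR groups were compared by unpaired t-test.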

HeLa cells = assay: Cytotoxicity assay in human HeLa cells; type: cell-based; details: for human cytotoxicity: HeLa cells, 48 h, described in words (Fig. 2-4)
T. vaginalis F1623 [4] = assay: T. vaginalis 24 h growth and survival assay; type: cell-based, Trichomonas vaginalis; details: for trichomonacidal activity: T. vaginalis F1623, 24 h, described in words (Fig. 2-4); for reduced trichomonacidal activity compared to the chloride counterparts: bromide and iodide vs chloride complexes (4, 10)
T. foetus D1 = assay: Murine vaginal trichomonad infection model; type: in vivo, BALB/cJ mice; details: 4 days after infection, Wright-Giemsa stain
[5] = intravaginal administration compared to a single oral dose; cited from earlier work
[6] = tributyl vs triethyl phosphine compound

**Q.** Which results are given for `CC(=O)OC[C@H]1O[C@@H]([S-])[C@H](OC(C)=O)[C@@H](OC(C)=O)[C@@H]1OC(C)=O.CCP(CC)CC.[Au+]` [AF, reference compound]?
**A.** activity against T. vaginalis / trichomonads (T. vaginalis F1623 [1]): low μM range; interference or synergy with the activity of Mz [2]: neither compound 4 nor AF interfered or synergized; IC50 (TrxR in T. vaginalis): ~100 nM; activity against T. foetus in vitro (T. foetus): as active against T. foetus in vitro as they were against T. vaginalis; activity against Mz-resistant T. vaginalis lines [3]: sensitive; human cytotoxicity (HeLa cells): slightly more toxic against human cells than the parasite

**Q.** Which trichomonacidal activity (T. vaginalis F1623 [4]) does the source give for `OCC1OC([S-])C(O)C(O)C1O.[Au+]` (stereo not drawn) [ATG, 3,4,5-trihydroxy-6-(hydroxymethyl)oxane-2-thiolate gold (I), reference compound] here?
**A.** barely showed activity

**Q.** With `O.O=C([O-])CC([S-])C(=O)[O-].[Au+].[Na+].[Na+]` (stereo not drawn) [ATM, (1,2-Dicarboxyethylthio) disodium salt hydrate gold(I), reference compound] as the molecule, how does the trichomonacidal activity (T. vaginalis F1623 [4]) read?
**A.** barely showed activity

**Q.** For `CC[P+](CC)(CC)[Au-][S]C(CC(=O)O)C(=O)O` (stereo not drawn) [Compound 2, S-Triethylphosphine gold(I) thiomalic acid], which human cytotoxicity (HeLa cells) is on record?
**A.** toxic in human cells

**Q.** And the trichomonacidal activity (T. vaginalis F1623 [4])?
**A.** improved trichomonacidal activity similar to AF

**Q.** Which results are given for `CC[P](CC)(CC)[Au][c]1n(-c2c(C)cc(C)cc2C)cc[n+]1-c1c(C)cc(C)cc1C.[Cl-]` [Compound 3, [Triethylphosphine-(bis(2,4,6-trimethylphenyl)imidazol-2-ylidene)]gold(I) chloride]?
**A.** human cytotoxicity (HeLa cells): strongly increased human cytotoxicity; trichomonacidal activity (T. vaginalis F1623 [4]): did not enhance trichomonacidal activity

**Q.** What does the source list for `CCP(CC)CC.[Au+].[Cl-]` [Compound 4, (Tri-n-ethylphosphine)gold(I) chloride]?
**A.** histological analysis of vaginal tract (T. foetus D1): disappearance of T. foetus trophozoites from the vaginal lumen; interference or synergy with the activity of Mz [2]: neither compound 4 nor AF interfered or synergized; activity against T. foetus in vitro (T. foetus): as active against T. foetus in vitro as they were against T. vaginalis; activity against Mz-resistant T. vaginalis lines [3]: sensitive; human cytotoxicity (HeLa cells): markedly reduced human cytotoxicity; also recorded: decreased human cytotoxicity; trichomonacidal activity (T. vaginalis F1623 [4]): slightly increased activity against T. vaginalis; also recorded: low μM range

**Q.** For `C[P+](C)(C)[Au-][Cl]` [Compound 10, (Tri-n-methylphosphine)gold(I) chloride], which “activity against T. foetus in vitro” value (T. foetus) is on record?
**A.** as active against T. foetus in vitro as they were against T. vaginalis

**Q.** What about the “activity against Mz-resistant T. vaginalis lines” value [3] of the same molecule?
**A.** sensitive

**Q.** What about the human cytotoxicity (HeLa cells) of the same molecule?
**A.** decreased human cytotoxicity

**Q.** What about the trichomonacidal activity (T. vaginalis F1623 [4]) of the same molecule?
**A.** low μM range

**Q.** Which human cytotoxicity (HeLa cells) does the source give for `C[P+](C)(C)[Au-][P+](C)(C)C.[Cl-]` [Compound 13, Bis(trimethylphosphine)gold(I) chloride] here?
**A.** as or moderately more active

**Q.** What about the trichomonacidal activity (T. vaginalis F1623 [4]) of the same molecule?
**A.** as or moderately more active

**Q.** Which human cytotoxicity (HeLa cells) does the source give for `CCC[P+](CCC)(CCC)[Au-][P+](CCC)(CCC)CCC.[Cl-]` [Compound 15, Bis(tri-n-propylphosphine)gold(I) chloride] here?
**A.** as or moderately more active

**Q.** And the trichomonacidal activity (T. vaginalis F1623 [4])?
**A.** as or moderately more active

**Q.** For `CC(C)[P+]([Au-][P+](C(C)C)(C(C)C)C(C)C)(C(C)C)C(C)C.[Cl-]` [Compound 16, Bis(triisopropylphosphine)gold(I) chloride], which human cytotoxicity (HeLa cells) is on record?
**A.** as or moderately more active

**Q.** And the trichomonacidal activity (T. vaginalis F1623 [4])?
**A.** as or moderately more active

**Q.** What does the source list for `CC(C)(C)[PH+](C(C)(C)C)C(C)(C)C.[Cl][Au]` [Compound 17, (Tri-tert-butylphosphine)gold(I) chloride]?
**A.** human cytotoxicity (HeLa cells): inactive; trichomonacidal activity (T. vaginalis F1623 [4]): inactive

**Q.** Which results are given for `Cc1ncc([N+](=O)[O-])n1CCO` [Mz, metronidazole, reference compound]?
**A.** decrease in systemic exposure [5]: 96–98%; loss in Mz susceptibility ([3]; four Mz-resistant lines compared to four susceptible lines): 20- to 100 fold

**Q.** What does the source list for “(1-Thio-β-D-glucopyranosato) (triethylphosphine) gold(I) [Compound 1]”?
**A.** human cytotoxicity (HeLa cells): toxic in human cells; trichomonacidal activity (T. vaginalis F1623 [4]): improved trichomonacidal activity similar to AF

**Q.** Which “lower activity against human cells than triethyl partner” value (HeLa cells; [6]) does the source give for “(2,3,4,6-Tetra-O-acetyl-1-thio-β-D-galacotopyranosato)(butylphosphine) gold(I) [Compound 5]” here?
**A.** ~ 10 fold

**Q.** What about the “lower activity against T. vaginalis than triethyl partner” value (T. vaginalis F1623 [4]; [6]) of the same molecule?
**A.** ~ 10 fold

**Q.** For “(Tri-n-butylphosphine)gold(I) chloride [Compound 9]”, which human cytotoxicity (HeLa cells) is on record?
**A.** abolished all activity; also recorded: inactive

**Q.** And the trichomonacidal activity (T. vaginalis F1623 [4])?
**A.** abolished all activity; also recorded: inactive

**Q.** Which results are given for “(Tri-n-propylphosphine)gold(I) chloride [Compound 11]”?
**A.** human cytotoxicity (HeLa cells): decreased human cytotoxicity; trichomonacidal activity (T. vaginalis F1623 [4]): low μM range

**Q.** Which “reduced trichomonacidal activity compared to the chloride counterparts” value (shortened to “reduced trichomonacidal activity”) (T. vaginalis F1623 [4]) does the source give for “(Triethylphosphine)gold(I) bromide [Compound 24]” here?
**A.** 5- to 10 fold

**Q.** For “(Triethylphosphine)gold(I) iodide [Compound 26]”, which “reduced trichomonacidal activity” value (T. vaginalis F1623 [4]) is on record?
**A.** 5- to 10 fold

**Q.** For “(Triisopropylphosphine)gold(I) chloride [Compound 12]”, which human cytotoxicity (HeLa cells) is on record?
**A.** decreased human cytotoxicity

**Q.** What about the trichomonacidal activity (T. vaginalis F1623 [4]) of the same molecule?
**A.** low μM range

**Q.** With “(Trimethylphosphine)gold(I) bromide [Compound 23]” as the molecule, how does the “reduced trichomonacidal activity” value (T. vaginalis F1623 [4]) read?
**A.** 5- to 10 fold

**Q.** With “(Trimethylphosphine)gold(I) iodide [Compound 25]” as the molecule, how does the “reduced trichomonacidal activity” value (T. vaginalis F1623 [4]) read?
**A.** 5- to 10 fold

**Q.** Which human cytotoxicity (HeLa cells) does the source give for “Bis(triethylphosphine)gold(I) chloride [Compound 14]” here?
**A.** as or moderately more active

**Q.** And the trichomonacidal activity (T. vaginalis F1623 [4])?
**A.** as or moderately more active
